What was measured:
[1] = Metabolic stability in mouse liver microsomes assessed as parent compound remaining; format: ADME, Microsome
In short: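 Test compound at 0.5 μM initial concentration incubated with human, mouse or rat liver microsomes (protein 1 mg/mL). Metabolic stability reported as percent of parent compound remaining after incubation.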

[2] = Half life in mouse liver microsomes; format: ADME, Microsome
In short: (§1)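 Liver microsome half-life (min) measured in human, mouse, rat, dog and cyno liver microsomes.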

[3] = Half life in rat liver microsomes; format: ADME, Microsome; in short: as §1
[4] = target: T1, Nuclear receptor ROR-beta (Homo sapiens, UniProt Q92753); assay: Inverse agonist activity at Gal4-fused RORbeta (unknown origin)
T1 sequence (Q92753 whole entry): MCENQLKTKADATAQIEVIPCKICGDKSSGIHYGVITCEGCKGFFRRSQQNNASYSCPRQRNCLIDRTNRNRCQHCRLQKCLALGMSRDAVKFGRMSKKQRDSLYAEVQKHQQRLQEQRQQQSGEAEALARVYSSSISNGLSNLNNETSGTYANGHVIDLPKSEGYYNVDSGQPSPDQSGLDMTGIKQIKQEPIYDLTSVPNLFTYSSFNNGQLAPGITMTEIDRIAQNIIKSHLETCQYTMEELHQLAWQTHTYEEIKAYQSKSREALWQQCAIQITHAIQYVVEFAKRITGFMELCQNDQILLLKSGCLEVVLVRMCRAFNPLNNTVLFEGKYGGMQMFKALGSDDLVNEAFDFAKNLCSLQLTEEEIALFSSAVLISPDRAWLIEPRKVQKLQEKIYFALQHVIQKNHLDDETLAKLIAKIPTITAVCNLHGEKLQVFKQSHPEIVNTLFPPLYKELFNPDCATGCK

[5] = target: Voltage-gated inwardly rectifying potassium channel KCNH2 (Homo sapiens, UniProt Q12809); assay: Inhibition of human ERG by patch-clamp assay
Sequence of Voltage-gated inwardly rectifying potassium channel KCNH2 (Q12809 whole entry): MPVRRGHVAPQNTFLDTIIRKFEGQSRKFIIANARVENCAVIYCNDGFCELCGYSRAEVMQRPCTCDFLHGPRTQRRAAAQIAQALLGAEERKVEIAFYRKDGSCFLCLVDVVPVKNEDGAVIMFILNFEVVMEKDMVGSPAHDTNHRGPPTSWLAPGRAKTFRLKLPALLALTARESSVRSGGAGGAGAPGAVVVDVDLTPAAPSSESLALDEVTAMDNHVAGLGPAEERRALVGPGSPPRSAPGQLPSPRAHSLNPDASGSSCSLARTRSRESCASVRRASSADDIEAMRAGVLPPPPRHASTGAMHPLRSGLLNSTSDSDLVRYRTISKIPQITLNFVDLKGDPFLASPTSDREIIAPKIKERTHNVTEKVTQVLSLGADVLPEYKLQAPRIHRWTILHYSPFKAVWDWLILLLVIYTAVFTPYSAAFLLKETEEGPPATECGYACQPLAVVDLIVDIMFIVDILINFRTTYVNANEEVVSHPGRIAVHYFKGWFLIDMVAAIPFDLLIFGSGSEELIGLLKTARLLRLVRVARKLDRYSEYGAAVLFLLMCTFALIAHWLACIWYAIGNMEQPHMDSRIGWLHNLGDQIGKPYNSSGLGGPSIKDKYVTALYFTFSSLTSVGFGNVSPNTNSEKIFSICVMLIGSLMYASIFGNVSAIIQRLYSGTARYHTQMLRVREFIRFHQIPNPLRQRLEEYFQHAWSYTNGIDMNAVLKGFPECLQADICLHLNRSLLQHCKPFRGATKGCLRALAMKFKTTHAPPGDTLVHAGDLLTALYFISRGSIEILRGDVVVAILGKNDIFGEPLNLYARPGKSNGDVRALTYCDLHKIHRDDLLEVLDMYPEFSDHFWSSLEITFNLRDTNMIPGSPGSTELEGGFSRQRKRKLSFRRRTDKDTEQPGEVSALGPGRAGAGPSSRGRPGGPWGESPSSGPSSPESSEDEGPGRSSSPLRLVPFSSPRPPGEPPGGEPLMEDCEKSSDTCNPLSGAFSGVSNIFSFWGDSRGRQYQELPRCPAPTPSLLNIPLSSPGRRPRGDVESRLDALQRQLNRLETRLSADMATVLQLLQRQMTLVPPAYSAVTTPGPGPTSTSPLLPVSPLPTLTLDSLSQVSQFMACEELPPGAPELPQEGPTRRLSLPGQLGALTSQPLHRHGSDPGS

[6] = Protein binding in mouse assessed as unbound fraction; format: ADME
Cytochrome P450 2D6 = Cytochrome P450 2D6 (Homo sapiens, UniProt P10635); assay: Inhibition of CYP2D6 (unknown origin); format: ADME
Sequence of Cytochrome P450 2D6 (P10635 whole entry): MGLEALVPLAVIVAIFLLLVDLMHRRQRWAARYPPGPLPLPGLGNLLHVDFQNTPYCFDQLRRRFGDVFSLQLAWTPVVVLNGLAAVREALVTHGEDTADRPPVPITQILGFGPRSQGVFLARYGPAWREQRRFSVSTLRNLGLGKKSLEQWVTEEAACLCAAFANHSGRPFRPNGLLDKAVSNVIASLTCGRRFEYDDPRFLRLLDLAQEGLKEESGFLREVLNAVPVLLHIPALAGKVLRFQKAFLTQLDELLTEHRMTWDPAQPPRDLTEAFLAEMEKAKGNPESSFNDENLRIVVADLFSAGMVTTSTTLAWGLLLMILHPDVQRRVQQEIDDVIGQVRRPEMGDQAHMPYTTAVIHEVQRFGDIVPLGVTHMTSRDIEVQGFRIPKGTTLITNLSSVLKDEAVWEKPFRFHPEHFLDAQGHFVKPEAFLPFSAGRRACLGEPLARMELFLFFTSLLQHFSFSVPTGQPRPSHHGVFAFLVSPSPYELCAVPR

Cytochrome P450 2C19 = Cytochrome P450 2C19 (Homo sapiens, UniProt P33261); assay: Inhibition of CYP2C19 (unknown origin); format: ADME
Sequence of Cytochrome P450 2C19 (P33261 whole entry): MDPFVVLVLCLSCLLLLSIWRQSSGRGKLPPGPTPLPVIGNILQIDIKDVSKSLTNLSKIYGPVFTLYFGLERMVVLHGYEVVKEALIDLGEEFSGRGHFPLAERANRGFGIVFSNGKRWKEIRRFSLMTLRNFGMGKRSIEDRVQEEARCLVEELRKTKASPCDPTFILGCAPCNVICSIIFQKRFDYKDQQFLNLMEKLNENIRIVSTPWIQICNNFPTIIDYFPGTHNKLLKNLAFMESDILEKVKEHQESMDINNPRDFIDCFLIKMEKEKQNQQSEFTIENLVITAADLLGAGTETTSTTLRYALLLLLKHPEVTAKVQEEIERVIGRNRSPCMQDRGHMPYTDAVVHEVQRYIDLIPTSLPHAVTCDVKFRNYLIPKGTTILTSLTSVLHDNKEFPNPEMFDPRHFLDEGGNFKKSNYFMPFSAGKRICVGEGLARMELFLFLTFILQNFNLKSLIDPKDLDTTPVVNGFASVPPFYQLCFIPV

[7] = Cmax in mouse at 4 mg/kg, po; format: ADME, organism-based; design: route oral, dose 4 mg/kg; details: in vivo
In short: (§2)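 Single-dose PK, IV and PO. Doses: mouse and rat 2 mg/kg IV / 4 mg/kg PO; dog and cyno 1 mg/kg IV, with 1 or 2 mg/kg PO.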

[8] = Volume of distribution at steady state in rat at 2 mg/kg, iv; format: ADME, organism-based; details: in vivo, read-out: Vdss
In short: (§3)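 Single intravenous dose: mouse and rat 2 mg/kg, dog and cynomolgus 1 mg/kg. Steady-state volume of distribution was derived from the IV arm. Values are means from three or more animals.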

[9] = Cmax in rat at 4 mg/kg, po; format: ADME, organism-based; design: route oral, dose 4 mg/kg; details: in vivo; in short: as §2
[10] = Clearance in dog at 1 mg/kg, iv; format: ADME, organism-based, Canis lupus familiaris; details: in vivo; in short: as §2
[11] = Volume of distribution at steady state in dog at 1 mg/kg, iv; format: ADME, organism-based, Canis lupus familiaris; details: in vivo, read-out: Vdss; in short: as §3
[12] = AUC (0 to 24 hrs) in dog at 2 mg/kg, po; format: ADME, organism-based, Canis lupus familiaris; design: time < 24 hr, route oral, dose 2 mg/kg; details: in vivo
[13] = Oral bioavailability in dog at 2 mg/kg; format: ADME, organism-based, Canis lupus familiaris; details: in vivo; in short: as §2
[14] = Clearance in cynomolgus monkey at 1 mg/kg, iv; format: ADME, organism-based, Macaca fascicularis; details: in vivo; in short: as §2
[15] = Volume of distribution at steady state in cynomolgus monkey at 1 mg/kg, iv; format: ADME, organism-based, Macaca fascicularis; details: in vivo, read-out: Vdss; in short: as §3
[16] = AUC (0 to 24 hrs) in cynomolgus monkey at 2 mg/kg, po; format: ADME, organism-based, Macaca fascicularis; design: time < 24 hr, route oral, dose 2 mg/kg; details: in vivo
Mus musculus [17] = assay: Protection against imiquimod-induced C57BL/6 mouse model of psoriasis assessed as inhibition of skin thickening at 5 mg/kg, po BID for 7 days and measured every day for 8 days relative to control; format: functional; details: C57BL/6, po, 168 h, time 7 day
Mus musculus [18] = assay: Protection against imiquimod-induced C57BL/6 mouse model of psoriasis assessed as inhibition of skin thickening at 10 mg/kg, po BID for 7 days and measured every day for 8 days relative to control; format: functional; details: C57BL/6, po, 168 h, time 7 day
Mus musculus [19] = assay: Protection against imiquimod-induced C57BL/6 mouse model of psoriasis assessed as inhibition of skin thickening at 20 mg/kg, po BID for 7 days and measured every day for 8 days relative to control; format: functional; details: C57BL/6, po, 168 h, time 7 day
Mus musculus [20] = assay: Protection against imiquimod-induced C57BL/6 mouse model of psoriasis assessed as reduction in IL-17A mRNA levels at 10 mg/kg, po BID for 7 days by RT-PCR analysis relative to control; format: functional; design: scale not given: the % may be the effect or the level left; details: time 7 day
Mus musculus [21] = assay: Protection against recombinant human IL23-induced acanthosis C57BL/6 mouse model assessed as inhibition of ear thickening at 15 mg/kg, po BID for 10 days and measured every other day relative to control; format: functional; details: C57BL/6, po, 240 h, time 10 day
In short: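 IL-23 ear-injection acanthosis model in C57BL/6 mice with BID oral dosing. Ear thickness % change was recorded every other day, before each next injection, from a day 0 baseline. Inhibition of ear thickening was calculated against the placebo arm from the area under the curve over the study duration.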

Mus musculus [22] = assay: Protection against recombinant human IL23-induced acanthosis C57BL/6 mouse model assessed as reduction in IL-17A mRNA levels at 3 mg/kg, po BID BID for 10 days by qRT-PCR analysis relative to control; format: functional; design: scale not given: the % may be the effect or the level left; details: time 10 day
In short: (§4)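 In the IL-23 ear-injection model in C57BL/6 mice with BID oral dosing, ear tissue was collected from all animals at study end on day 10. IL-17A and IL-17F mRNA expression was quantified by qPCR and compared with the placebo arm.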

Mus musculus [23] = assay: Protection against recombinant human IL23-induced acanthosis C57BL/6 mouse model assessed as reduction in IL-17A mRNA levels at 6 mg/kg, po BID BID for 10 days by qRT-PCR analysis relative to control; format: functional; design: scale not given: the % may be the effect or the level left; details: time 10 day; in short: as §4
Mus musculus [24] = assay: Protection against recombinant human IL23-induced acanthosis C57BL/6 mouse model assessed as reduction in IL-17A mRNA levels at 15 mg/kg, po BID BID for 10 days by qRT-PCR analysis relative to control; format: functional; design: scale not given: the % may be the effect or the level left; details: time 10 day; in short: as §4
Mus musculus [25] = assay: Protection against recombinant human IL23-induced acanthosis C57BL/6 mouse model assessed as reduction in IL-17F mRNA levels at 6 mg/kg, po BID BID for 10 days by qRT-PCR analysis relative to control; format: functional; design: scale not given: the % may be the effect or the level left; details: time 10 day; in short: as §4
Mus musculus [26] = assay: Protection against recombinant human IL23-induced acanthosis C57BL/6 mouse model assessed as reduction in IL-17F mRNA levels at 15 mg/kg, po BID BID for 10 days by qRT-PCR analysis relative to control; format: functional; design: scale not given: the % may be the effect or the level left; details: time 10 day; in short: as §4

## CC(C)(O)C(=O)N[C@@H]1CC[C@@]2(S(=O)(=O)c3ccc(F)cc3)c3ccc(C(F)(C(F)(F)F)C(F)(F)F)cc3CC[C@@H]12
[1]
  Stabilty: 92%
[2]
  half-life: 2 h
[3]
  half-life: 2 h
[4]
  EC50: > 10 µM
[5]
  IC50: 19 µM
[6]
  fraction unbound: 0.006
Cytochrome P450 2D6
  IC50: 20 µM
Cytochrome P450 2C19
  IC50: 19 µM
[7]
  Cmax: 2200 nM
[8]
  Vd: 2.9 L/kg
[9]
  Cmax: 1000 nM
[10]
  clearance: 0.8 mL/min/kg
[11]
  Vd: 3.2 L/kg
[12]
  AUC(0-t) at 24 h: 59.8 µM·h
[13]
  bioavailability: 83%
[14]
  clearance: 2.7 mL/min/kg
[15]
  Vd: 2.7 L/kg
[16]
  AUC(0-t) at 24 h: 18 µM·h
Mus musculus [17]
  inhibition in vivo at 5 mg/kg: 13.7%
Mus musculus [18]
  inhibition in vivo at 10 mg/kg: 39.6%
Mus musculus [19]
  inhibition in vivo at 20 mg/kg: 57.7%
Mus musculus [20]
  Activity: 76.7%
Mus musculus [21]
  inhibition in vivo at 15 mg/kg: 66.8%
Mus musculus [22]
  Activity: 2.7%
Mus musculus [23]
  Activity: 64.9%
Mus musculus [24]
  Activity: 71.6%
Mus musculus [25]
  Activity: 87.3%
Mus musculus [26]
  Activity: 79.6%
